One series deals with Rhodopsin kinase GRK1 (Bos taurus, UniProt P28327). In words: Inhibition of bovine GRK1 (1 to 535 residues) after 5 mins after 5 mins in presence of ATP by phosphorimaging assay.
In series [1] the target is G protein-coupled receptor kinase 5 (Bos taurus, UniProt P43249). In words: Inhibition of bovine GRK5 after 5 mins after 5 mins in presence of ATP by phosphorimaging assay.
The nature of series [2]: Inhibition of mouse PKA using CREBtide as substrate after 30 mins in presence of ATP by ADP-Glo kinase assay. In short, it runs like this: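 Mouse PKA catalytic subunit activity by ADP-Glo luminescence per kit protocol; inhibition curves fitted to obtain values.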
Series [3] is described as follows: Plasma concentration in CD-1 mouse at 10 mg/kg, ip after 4 hrs administered as single dose by LC-MS/MS analysis. The format is ADME, organism-based. In short, it runs like this:
(§1)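 Female CD-1 mice given a single ip dose of 10 mg/kg in 15% DMSO/15% PEG-400/70% PBS (v/v); blood sampled at 0.5, 2, 4 and 7 h, centrifuged, plasma frozen at −80 °C; drug quantified by positive-ion MRM LC–MS/MS; parameters by noncompartmental analysis.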

A short description of series [4]: Plasma concentration in CD-1 mouse at 10 mg/kg, ip after 7 hrs administered as single dose by LC-MS/MS analysis. Format: ADME, organism-based. In short, it runs like this:
as §1

In another series the test system is Mus musculus. In words: AUC (0 to 7 hrs) in CD-1 mouse at 10 mg/kg, ip administered as single dose by LC-MS/MS analysis. The format is ADME, organism-based. Details: time < 7 hr, dose 10 mg/kg, route intraperitoneal. As to conditions: in vivo. A digest of the protocol: as §1
The test system of another series is Liver. In words: Half life in CD-1 mouse liver microsomes at 1 uM measured up to 60 mins in presence of NADPH by LC-MS/MS analysis. Format: ADME, microsome. Conditions: 1 h. (Liver microsomes are vesicles of endoplasmic reticulum, rich in cytochrome P450 enzymes.)
Series [5] has as its target T1, Beta-adrenergic receptor kinase 1 (Mus musculus) (UniProt Q99MK8).
T1 sequence (whole entry): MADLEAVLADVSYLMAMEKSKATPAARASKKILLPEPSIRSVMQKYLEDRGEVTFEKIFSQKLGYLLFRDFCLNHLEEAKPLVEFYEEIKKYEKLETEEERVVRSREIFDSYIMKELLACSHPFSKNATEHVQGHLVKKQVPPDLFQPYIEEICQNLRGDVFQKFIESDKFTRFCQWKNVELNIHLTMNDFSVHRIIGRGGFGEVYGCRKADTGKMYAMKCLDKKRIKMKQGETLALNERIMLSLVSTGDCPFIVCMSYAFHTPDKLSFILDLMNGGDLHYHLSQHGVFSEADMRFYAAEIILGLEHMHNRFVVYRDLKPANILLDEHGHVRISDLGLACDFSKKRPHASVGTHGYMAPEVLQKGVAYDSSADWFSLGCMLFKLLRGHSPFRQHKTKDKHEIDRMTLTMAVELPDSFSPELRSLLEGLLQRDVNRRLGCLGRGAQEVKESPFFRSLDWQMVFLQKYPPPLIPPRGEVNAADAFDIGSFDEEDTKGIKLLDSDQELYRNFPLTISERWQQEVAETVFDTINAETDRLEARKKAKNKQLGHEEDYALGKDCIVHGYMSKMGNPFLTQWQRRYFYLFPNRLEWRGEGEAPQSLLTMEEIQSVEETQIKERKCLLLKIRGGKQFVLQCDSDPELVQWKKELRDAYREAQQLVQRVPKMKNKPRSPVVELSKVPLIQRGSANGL
The series is described as follows: Inhibition of GRK2 in isoproterenol-stimulated C57/BL6 mouse cardiomyocytes assessed as increase in contractility by measuring cell shortening at 1 uM pretreated for 10 mins followed by beta-AR agonist isoproterenol addition for 2 mins.

Series [6] deals with T1, Beta-adrenergic receptor kinase 1 (Mus musculus). The series is described as follows: Inhibition of GRK2 in isoproterenol-stimulated C57/BL6 mouse cardiomyocytes assessed as increase in contractility by measuring cell shortening at 0.1 uM pretreated for 10 mins followed by beta-AR agonist isoproterenol addition for 2 mins.
Series [7] has the same target. Conditions: C57/BL6.
The target is the same in series [8]. The series is described as follows: Inhibition of GRK2 in isoproterenol-stimulated C57/BL6 mouse cardiomyocytes assessed as increase in contractility by measuring cell shortening at 0.5 uM pretreated for 10 mins followed by beta-AR agonist isoproterenol addition for 2 mins.

The source made the active and inactive calls. The calls are words filed in the database; no cut-off is given here. Where only a bound is given, the exact number is not on record here.

Rhodopsin kinase GRK1, sequence (P28327 whole entry, the tested form may be a part): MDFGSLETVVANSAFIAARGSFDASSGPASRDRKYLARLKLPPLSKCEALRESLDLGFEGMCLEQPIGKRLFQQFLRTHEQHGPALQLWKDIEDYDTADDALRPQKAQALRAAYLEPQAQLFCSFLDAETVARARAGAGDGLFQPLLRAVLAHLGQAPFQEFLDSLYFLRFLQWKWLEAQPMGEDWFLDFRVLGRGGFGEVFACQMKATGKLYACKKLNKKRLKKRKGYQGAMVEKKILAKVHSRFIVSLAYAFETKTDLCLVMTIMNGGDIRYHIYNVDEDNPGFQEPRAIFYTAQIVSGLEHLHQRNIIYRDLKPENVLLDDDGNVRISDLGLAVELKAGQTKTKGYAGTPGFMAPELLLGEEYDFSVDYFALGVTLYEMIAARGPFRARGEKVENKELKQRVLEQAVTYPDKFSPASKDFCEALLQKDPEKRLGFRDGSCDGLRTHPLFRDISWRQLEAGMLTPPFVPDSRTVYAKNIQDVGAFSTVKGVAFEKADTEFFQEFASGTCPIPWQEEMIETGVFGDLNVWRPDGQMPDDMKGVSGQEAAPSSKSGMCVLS
G protein-coupled receptor kinase 5, sequence (P43249 whole entry): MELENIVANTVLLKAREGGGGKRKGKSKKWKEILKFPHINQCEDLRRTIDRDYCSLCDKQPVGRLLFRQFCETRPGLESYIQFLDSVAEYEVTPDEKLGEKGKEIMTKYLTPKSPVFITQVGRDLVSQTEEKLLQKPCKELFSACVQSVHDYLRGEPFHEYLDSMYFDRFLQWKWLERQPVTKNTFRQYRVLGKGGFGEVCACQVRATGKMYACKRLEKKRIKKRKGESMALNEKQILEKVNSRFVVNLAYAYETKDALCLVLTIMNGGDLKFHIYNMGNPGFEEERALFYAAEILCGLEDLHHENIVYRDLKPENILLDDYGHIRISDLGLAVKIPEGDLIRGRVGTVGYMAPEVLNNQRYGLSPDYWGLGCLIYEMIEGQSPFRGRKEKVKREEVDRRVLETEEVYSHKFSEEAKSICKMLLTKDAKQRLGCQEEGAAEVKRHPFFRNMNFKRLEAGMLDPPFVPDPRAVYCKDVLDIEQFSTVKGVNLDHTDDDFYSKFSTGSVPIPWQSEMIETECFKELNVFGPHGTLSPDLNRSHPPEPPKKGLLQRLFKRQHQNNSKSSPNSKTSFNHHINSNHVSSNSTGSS

One may read the IC50 as the concentration needed to halve the response being measured. On to `O=C(NCc1ccncc1)c1cc([C@@H]2CCNC[C@H]2COc2ccc3c(c2)OCO3)ccc1F`, for which the IC50 (at Rhodopsin kinase GRK1; in series [1]; in [2]) was greater than 100 µM each time.
With `O=C(NCCc1ccncc1)c1cc([C@@H]2CCNC[C@H]2COc2ccc3c(c2)OCO3)ccc1F`, the IC50 (at Rhodopsin kinase GRK1; in series [1]; in series [2]) was greater than 100 µM throughout.
For the compound `O=C(NCc1ccccc1C(F)(F)F)c1cc([C@@H]2CCNC[C@H]2COc2ccc3c(c2)OCO3)ccc1F`, the IC50 at Rhodopsin kinase GRK1 was greater than 100 µM; in series [1] it was 75.7 µM; in series [2], greater than 100 µM.
Consider `Cn1nccc1CNC(=O)c1cc([C@@H]2CCNC[C@H]2COc2ccc3c(c2)OCO3)ccc1F`, for which the IC50 (at Rhodopsin kinase GRK1; in series [1]; in series [2]) was greater than 100 µM throughout.
By AUC is commonly meant the area under the concentration-time curve, a measure of exposure. A high value points to high exposure. Turning to `Cn1c(CNc2cccc(C(=O)NCc3ccccc3C(F)(F)F)c2)nnc1-c1ccncc1`, the IC50 at Rhodopsin kinase GRK1 was 52.1 µM; in series [1], 9.2 µM. Further, the concentration at 4 h in series [3] is 5 nM. In addition, the concentration at 7 h in series [4] is 6 nM. The same compound displayed an AUC in the series with Mus musculus of 1.9 µM·h.
In the case of `CC1=C(C(=O)Nc2ccc3[nH]ncc3c2)C(c2ccc(F)cc2)NC(=O)N1` (centres undefined) [GSK-180736A], at Rhodopsin kinase GRK1, the IC50 is greater than 100 µM. Besides, the t1/2 in the series on Liver is reported as 20.6 min. For the same compound, the inhibition entry in series [5] was “Active”.
`O=C(NCCc1cc[nH]n1)c1cc([C@@H]2CCNC[C@H]2COc2ccc3c(c2)OCO3)ccc1F`: the IC50 (on Rhodopsin kinase GRK1; in series [1]; in series [2]) was greater than 100 µM in each case.
For the compound `O=C(NCCc1ccccc1)c1cc([C@@H]2CCNC[C@H]2COc2ccc3c(c2)OCO3)ccc1F`, the IC50 (at Rhodopsin kinase GRK1; in series [1]; in series [2]) was greater than 100 µM each time.
In the case of `COc1cccc(OC)c1CNC(=O)c1cc([C@@H]2CCNC[C@H]2COc2ccc3c(c2)OCO3)ccc1F`, the values for the IC50 (on Rhodopsin kinase GRK1; in series [1]; in [2]) were 32 µM, 38.4 µM and greater than 100 µM, respectively. The t1/2 with Liver is reported as 24.9 min.
For `O=C(NCc1c(F)cccc1F)c1cc([C@@H]2CCNC[C@H]2COc2ccc3c(c2)OCO3)ccc1F`, the concentration for half-maximal inhibition (IC50) on Rhodopsin kinase GRK1 is greater than 100 µM; in series [1] it was 37.2 µM; in series [2], greater than 100 µM.
On to `O=C(NCc1cccnc1)c1cc([C@@H]2CCNC[C@H]2COc2ccc3c(c2)OCO3)ccc1F`, for which the IC50 was greater than 100 µM at Rhodopsin kinase GRK1, 76.3 µM in series [1] and greater than 100 µM in series [2].
For `CCCn1c(CNc2cccc(C(=O)NCc3c(F)cccc3F)c2)nnc1-c1ccncn1`, the IC50 at Rhodopsin kinase GRK1 was determined as 9.1 µM; in series [1], 2.2 µM.
For the compound `Cc1cc(CNC(=O)c2cc([C@@H]3CCNC[C@H]3COc3ccc4c(c3)OCO4)ccc2F)n[nH]1`, the IC50 at Rhodopsin kinase GRK1 was 86.5 µM; in series [1], 4 µM; in series [2], greater than 100 µM. Also, the t1/2 in the series on Liver is on record as 10.3 min.
`Fc1ccc([C@@H]2CCNC[C@H]2COc2ccc3c(c2)OCO3)cc1` [PAROXETINE]: the IC50 (on Rhodopsin kinase GRK1; in series [1]; in series [2]) was greater than 100 µM each time. Also, the t1/2 in the series with Liver was 24.3 min.
For the compound `O=C(Cc1cc([C@@H]2CCNC[C@H]2COc2ccc3c(c2)OCO3)ccc1F)NCc1ccccn1`, the IC50 is 60 µM at Rhodopsin kinase GRK1, greater than 100 µM in [1] and 48.2 µM in series [2].
For the compound `O=C(NCc1ccn[nH]1)c1cc([C@@H]2CCNC[C@H]2COc2ccc3c(c2)OCO3)ccc1F`, the 50% inhibitory concentration (IC50) in series [2] is greater than 100 µM. Further, the inhibition entry in [6] is “Active”. The compound further yielded a concentration at 4 h in series [3] of 270 nM. This compound had a concentration at 7 h in [4] of 43 nM. Also, the MEC in series [7] came out at 0.1 µM.
With `O=C(NCc1ccccc1)c1cc([C@@H]2CCNC[C@H]2COc2ccc3c(c2)OCO3)ccc1F`, the IC50 was greater than 100 µM at Rhodopsin kinase GRK1, 84.3 µM in series [1] and greater than 100 µM in series [2].
`O=C(NCCc1c(F)cccc1F)c1cc([C@@H]2CCNC[C@H]2COc2ccc3c(c2)OCO3)ccc1F`: the 50% inhibitory concentration (IC50) is greater than 100 µM on Rhodopsin kinase GRK1, 10.2 µM in series [1] and greater than 100 µM in series [2].
Consider `COc1ccccc1CNC(=O)c1cc([C@@H]2CCNC[C@H]2COc2ccc3c(c2)OCO3)ccc1F`, for which the half-maximal inhibitory concentration (IC50) (on Rhodopsin kinase GRK1; in [1]; in series [2]) was greater than 100 µM in each case.
For the compound `Cc1cccc(C)c1CNC(=O)c1cc([C@@H]2CCNC[C@H]2COc2ccc3c(c2)OCO3)ccc1F`, the results for the half-maximal inhibitory concentration (IC50) (on Rhodopsin kinase GRK1; in [1]; in series [2]) were 24.5 µM, 42.3 µM and greater than 100 µM, respectively. Moreover, the t1/2 in the series with Liver stood at 45.9 min.
As for `O=C(NCc1ncc[nH]1)c1cc([C@@H]2CCNC[C@H]2COc2ccc3c(c2)OCO3)ccc1F`, the IC50 at Rhodopsin kinase GRK1 was greater than 100 µM; in series [1], 14.8 µM; in series [2] it was greater than 100 µM.
With `O=C(NCCc1ccccn1)c1cc([C@@H]2CCNC[C@H]2COc2ccc3c(c2)OCO3)ccc1F`, the IC50 (on Rhodopsin kinase GRK1; in [1]; in series [2]) was greater than 100 µM in each case.
Turning to `O=C(Cc1cc([C@@H]2CCNC[C@H]2COc2ccc3c(c2)OCO3)ccc1F)NCCc1ccccn1`, the IC50 (at Rhodopsin kinase GRK1; in [1]; in series [2]) was greater than 100 µM throughout.
In the case of `O=C(NCCc1cccnc1)c1cc([C@@H]2CCNC[C@H]2COc2ccc3c(c2)OCO3)ccc1F`, the half-maximal inhibitory concentration (IC50) (on Rhodopsin kinase GRK1; in series [1]; in series [2]) was greater than 100 µM in each case.
As to `CNC(=O)c1cc([C@@H]2CCNC[C@H]2COc2ccc3c(c2)OCO3)ccc1F`, the IC50 (on Rhodopsin kinase GRK1; in [1]; in series [2]) was greater than 100 µM each time.
Take `O=C(NCc1ccccn1)c1cc([C@@H]2CCNC[C@H]2COc2ccc3c(c2)OCO3)ccc1F`: the half-inhibitory concentration (IC50) on Rhodopsin kinase GRK1 was greater than 100 µM; in series [1], 17.1 µM; in series [2], greater than 100 µM. Further, the t1/2 with Liver amounted to 3.15 min. In addition, the inhibition entry in series [8] and in series [5] was “inactive” in each case.
In the case of `O=C(NCc1c(Cl)cccc1Cl)c1cc([C@@H]2CCNC[C@H]2COc2ccc3c(c2)OCO3)ccc1F`, the values for the IC50 (at Rhodopsin kinase GRK1; in series [1]; in series [2]) were 25.8 µM, 33.2 µM and greater than 100 µM, respectively. Also, the t1/2 with Liver was 36.4 min.
As to `O=C(NCCc1c[nH]cn1)c1cc([C@@H]2CCNC[C@H]2COc2ccc3c(c2)OCO3)ccc1F`, the IC50 (on Rhodopsin kinase GRK1; in series [1]; in series [2]) was greater than 100 µM each time.
Turning to `O=C(Cc1cc([C@@H]2CCNC[C@H]2COc2ccc3c(c2)OCO3)ccc1F)NCCc1cn[nH]c1`, the IC50 (on Rhodopsin kinase GRK1; in [1]; in [2]) was greater than 100 µM in each case.
In the case of `COc1cccc(OC)c1CNC(=O)c1cc(C2NC(=O)NC(C)=C2C(=O)Nc2ccc3[nH]ncc3c2)ccc1F` (centres undefined), the IC50 (at Rhodopsin kinase GRK1; in [1]; in series [2]) was greater than 100 µM each time. Also, in the series with Liver, the t1/2 stood at 3.82 min.
`O=C(NCCc1cn[nH]c1)c1cc([C@@H]2CCNC[C@H]2COc2ccc3c(c2)OCO3)ccc1F`: the IC50 (on Rhodopsin kinase GRK1; in series [1]; in series [2]) was greater than 100 µM in each case.
As to `Cn1ccc(CNC(=O)c2cc([C@@H]3CCNC[C@H]3COc3ccc4c(c3)OCO4)ccc2F)n1`, the IC50 (at Rhodopsin kinase GRK1; in series [1]; in series [2]) was greater than 100 µM each time.
Take `O=C(NCc1cn[nH]c1)c1cc([C@@H]2CCNC[C@H]2COc2ccc3c(c2)OCO3)ccc1F`: the IC50 (at Rhodopsin kinase GRK1; in series [1]; in series [2]) was greater than 100 µM in each case.
With `COc1ccccc1CNC(=O)Cc1cc([C@@H]2CCNC[C@H]2COc2ccc3c(c2)OCO3)ccc1F`, the IC50 was greater than 100 µM on Rhodopsin kinase GRK1, greater than 100 µM in series [1] and 25.8 µM in series [2].

These data come from ChEMBL document CHEMBL4043080 (J Med Chem, 2017).
